Source: ChEMBL document CHEMBL4342528, “Discovery of a First-in-Class Protein Arginine Methyltransferase 6 (PRMT6) Covalent Inhibitor” (J Med Chem, 2020)
Activity calls are given as the source filed them. No cut-off for these calls is given here.

Assays:
Homo sapiens [1] = species on record: Homo sapiens; assay: Inhibition of DNMT3A/3L (unknown origin) at 50 uM using un-biotinylated Poly(2'-deoxyinosinic-2'-deoxycytidylic acid) substrate using [3H-SAM] at 50 uM incubated for 1 hr by scintillation proximity assay relative to control
How it was run: (§1)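 Panel of 33 methyltransferases (22 PKMTs, 3 DNMTs, 8 PRMTs), each tested at 10 and 50 μM compound. Activity was read as ³H-methyl transfer from ³H-SAM in a radiometric assay done as previously described.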

PNT2 = assay: Toxicity in human PNT2 cells assessed as reduction in cell viability up to 20 uM incubated for 3 days by CCK8 assay; format: cell-based; details: pnt2, 72 h
How it was run: (§2)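 Cells seeded 1×10^4 per well in triplicate, treated after 24 h with serial dilutions from 20 μM for 3 days; CCK-8 (WST-8) added, 4 h at 37 °C, absorbance at 450 nm; mean ± SD of three replicate experiments.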

[2] = target: Histone-lysine N-methyltransferase SUV39H1 (Homo sapiens) (UniProt O43463); assay: Inhibition of SUV39H1 (unknown origin) assessed as reduction in incorporation of [3H]-labeled methyl group into biotinylated substrate using [3H-SAM] at 50 uM incubated for 1 hr by scintillation proximity assay relative to control; how it was run: as §1
[3] = target: Histone-lysine N-methyltransferase NSD3 (Homo sapiens) (UniProt Q9BZ95); assay: Inhibition of NSD3 (unknown origin) at 10 uM using [3H-SAM] and nucleosome as substrate incubated for 1 hr by scintillation proximity assay; how it was run: as §1
[4] = target: Histone-lysine N-methyltransferase EHMT1 (Homo sapiens) (UniProt Q9H9B1); assay: Inhibition of GLP (unknown origin) assessed as reduction in incorporation of [3H]-labeled methyl group into biotinylated substrate using [3H-SAM] at 10 uM incubated for 1 hr by scintillation proximity assay; how it was run: as §1
HEK-293T = assay: Toxicity in HEK293T cells assessed as reduction in cell viability up to 20 uM incubated for 3 days by CCK8 assay; format: cell-based; details: human, 72 h; how it was run: as §2
[5] = target: Histone-lysine N-methyltransferase 2C (Homo sapiens) (UniProt Q8NEZ4); assay: Inhibition of MLL3 (unknown origin) assessed as reduction in incorporation of [3H]-labeled methyl group into biotinylated substrate using [3H-SAM] at 10 uM incubated for 1 hr by scintillation proximity assay; how it was run: as §1
[6] = target: Protein arginine N-methyltransferase 7 (Homo sapiens) (UniProt Q9NVM4); assay: Inhibition of PRMT7 (unknown origin) assessed as reduction in incorporation of [3H]-labeled methyl group into biotinylated substrate using [3H-SAM] at 10 uM incubated for 1 hr by scintillation proximity assay; how it was run: as §1
Homo sapiens [7] = species on record: Homo sapiens; assay: Inhibition of DNMT3A/3L (unknown origin) at 10 uM using un-biotinylated Poly(2'-deoxyinosinic-2'-deoxycytidylic acid) substrate using [3H-SAM] incubated for 1 hr by scintillation proximity assay; how it was run: as §1
[8] = target: Protein arginine N-methyltransferase 1 (Homo sapiens, UniProt Q99873); assay: Inhibition of human PRMT1 using [3H]SAM as donor and [3H]methylated biotin-labeled peptide as substrate by scintillation proximity assay
[9] = target: Protein arginine N-methyltransferase 5 (Homo sapiens) (UniProt O14744); assay: Inhibition of PRMT5 (unknown origin) assessed as reduction in incorporation of [3H]-labeled methyl group into biotinylated substrate using [3H-SAM] at 10 uM incubated for 1 hr by scintillation proximity assay; how it was run: as §1
[10] = target: T1, Protein arginine N-methyltransferase 6 (Homo sapiens, UniProt Q96LA8); assay: Inhibition of human PRMT6 assessed as Kinact/Ki ratio pre-incubated for 1 to 30 mins using [3H]SAM as donor and [3H]methylated biotin-labeled peptide as substrate by scintillation proximity assay
Target sequence in this assay (Q96LA8 whole entry, looked up): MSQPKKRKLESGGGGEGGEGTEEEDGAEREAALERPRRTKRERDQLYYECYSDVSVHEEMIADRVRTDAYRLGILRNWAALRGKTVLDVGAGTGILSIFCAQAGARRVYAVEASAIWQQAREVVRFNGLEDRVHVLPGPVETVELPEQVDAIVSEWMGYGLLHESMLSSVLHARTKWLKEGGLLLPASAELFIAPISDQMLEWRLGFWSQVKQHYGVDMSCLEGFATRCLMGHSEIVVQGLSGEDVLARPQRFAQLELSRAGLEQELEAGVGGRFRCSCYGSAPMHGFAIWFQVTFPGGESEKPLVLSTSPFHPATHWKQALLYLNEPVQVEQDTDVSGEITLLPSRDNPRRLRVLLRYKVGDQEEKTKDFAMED

[11] = target: Histone-lysine N-methyltransferase SUV39H1 (Homo sapiens) (UniProt O43463); assay: Inhibition of SUV39H1 (unknown origin) assessed as reduction in incorporation of [3H]-labeled methyl group into biotinylated substrate using [3H-SAM] at 10 uM incubated for 1 hr by scintillation proximity assay; how it was run: as §1
[12] = target: Protein arginine N-methyltransferase 8 (Homo sapiens, UniProt Q9NR22); assay: Inhibition of PRMT8 (unknown origin) assessed as reduction in incorporation of [3H]-labeled methyl group into biotinylated substrate using [3H-SAM] at 50 uM incubated for 1 hr by scintillation proximity assay relative to control; how it was run: as §1
[13] = target: Histone-lysine N-methyltransferase KMT5C (Homo sapiens) (UniProt Q86Y97); assay: Inhibition of SUV420H2 (unknown origin) assessed as reduction in incorporation of [3H]-labeled methyl group into biotinylated substrate using [3H-SAM] at 10 uM incubated for 1 hr by scintillation proximity assay
[14] = target: T1, Protein arginine N-methyltransferase 6; assay: Inhibition of human PRMT6 using [3H]SAM as donor and [3H]methylated biotin-labeled peptide as substrate by scintillation proximity assay
How it was run: (§3)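 Compound titrated into the reaction; 1 h enzyme–compound preincubation stated for PRMT6. Methylated peptide captured on streptavidin/scintillant-coated plates and counted (cpm). IC50 from concentration–response, triplicate, mean ± SD.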
Target sequence in this assay (Q96LA8 whole entry): as the sequence (Q96LA8 whole entry, looked up) above

[15] = target: Histone-lysine N-methyltransferase, H3 lysine-79 specific (Homo sapiens) (UniProt Q8TEK3); assay: Inhibition of DOT1L (unknown origin) at 10 uM using [3H-SAM] and nucleosome as substrate incubated for 1 hr by scintillation proximity assay; how it was run: as §1
[16] = target: T1, Protein arginine N-methyltransferase 6; assay: Inhibition of human PRMT6 pre-incubated for 1 to 30 mins using [3H]SAM as donor and [3H]methylated biotin-labeled peptide as substrate by scintillation proximity assay
[17] = target: Histone-lysine N-methyltransferase PRDM9 (Homo sapiens) (UniProt Q9NQV7); assay: Inhibition of PRDM9 (unknown origin) assessed as reduction in incorporation of [3H]-labeled methyl group into biotinylated substrate using [3H-SAM] at 10 uM incubated for 1 hr by scintillation proximity assay; how it was run: as §1
[18] = target: Protein arginine N-methyltransferase 3 (Homo sapiens, UniProt O60678); assay: Inhibition of human PRMT3 using [3H]SAM as donor and [3H]methylated biotin-labeled peptide as substrate by scintillation proximity assay; how it was run: as §3
[19] = target: T1, Protein arginine N-methyltransferase 6; assay: Inhibition of PRMT6 (unknown origin) assessed as reduction in incorporation of [3H]-labeled methyl group into biotinylated substrate using [3H-SAM] at 50 uM incubated for 1 hr by scintillation proximity assay relative to control; how it was run: as §1
Target sequence in this assay (Q96LA8 whole entry, looked up): as above

[20] = target: DNA (cytosine-5)-methyltransferase 1 (Homo sapiens) (UniProt P26358); assay: Inhibition of DNMT1 (unknown origin) at 10 uM using double-stranded DNA substrate using [3H-SAM] incubated for 1 hr by scintillation proximity assay; how it was run: as §1
[21] = target: T1, Protein arginine N-methyltransferase 6; assay: Time dependent inhibition of human PRMT6 pre-incubated for 1 to 30 mins using [3H]SAM as donor and [3H]methylated biotin-labeled peptide as substrate by scintillation proximity assay; details: TDE = time-dependent effect
Target sequence in this assay (Q96LA8 whole entry, looked up): as above

Chain of Histone-lysine N-methyltransferase SUV39H1 (Homo sapiens) (O43463 whole entry): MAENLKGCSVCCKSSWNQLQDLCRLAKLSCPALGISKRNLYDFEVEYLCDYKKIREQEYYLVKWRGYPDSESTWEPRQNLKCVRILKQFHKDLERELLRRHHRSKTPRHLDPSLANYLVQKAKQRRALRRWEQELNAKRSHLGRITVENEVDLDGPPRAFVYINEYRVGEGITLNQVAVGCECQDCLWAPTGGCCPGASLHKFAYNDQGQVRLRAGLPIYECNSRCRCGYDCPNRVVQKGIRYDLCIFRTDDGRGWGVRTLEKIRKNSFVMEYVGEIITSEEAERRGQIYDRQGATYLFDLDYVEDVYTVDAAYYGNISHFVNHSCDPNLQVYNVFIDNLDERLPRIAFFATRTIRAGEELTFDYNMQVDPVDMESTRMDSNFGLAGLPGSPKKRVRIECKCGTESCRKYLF
Chain of Protein arginine N-methyltransferase 1 (Q99873 whole entry): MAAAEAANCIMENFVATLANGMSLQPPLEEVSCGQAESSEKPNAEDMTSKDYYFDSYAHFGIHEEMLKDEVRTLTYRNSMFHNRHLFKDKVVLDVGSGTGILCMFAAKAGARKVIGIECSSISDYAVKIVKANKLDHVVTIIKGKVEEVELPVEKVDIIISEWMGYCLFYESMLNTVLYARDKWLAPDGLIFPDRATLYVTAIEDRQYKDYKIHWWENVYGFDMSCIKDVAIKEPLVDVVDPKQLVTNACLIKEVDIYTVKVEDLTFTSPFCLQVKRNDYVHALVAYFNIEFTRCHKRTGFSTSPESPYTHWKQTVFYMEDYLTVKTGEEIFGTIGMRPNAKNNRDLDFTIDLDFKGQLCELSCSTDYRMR
Chain of Protein arginine N-methyltransferase 7 (Homo sapiens) (Q9NVM4 whole entry): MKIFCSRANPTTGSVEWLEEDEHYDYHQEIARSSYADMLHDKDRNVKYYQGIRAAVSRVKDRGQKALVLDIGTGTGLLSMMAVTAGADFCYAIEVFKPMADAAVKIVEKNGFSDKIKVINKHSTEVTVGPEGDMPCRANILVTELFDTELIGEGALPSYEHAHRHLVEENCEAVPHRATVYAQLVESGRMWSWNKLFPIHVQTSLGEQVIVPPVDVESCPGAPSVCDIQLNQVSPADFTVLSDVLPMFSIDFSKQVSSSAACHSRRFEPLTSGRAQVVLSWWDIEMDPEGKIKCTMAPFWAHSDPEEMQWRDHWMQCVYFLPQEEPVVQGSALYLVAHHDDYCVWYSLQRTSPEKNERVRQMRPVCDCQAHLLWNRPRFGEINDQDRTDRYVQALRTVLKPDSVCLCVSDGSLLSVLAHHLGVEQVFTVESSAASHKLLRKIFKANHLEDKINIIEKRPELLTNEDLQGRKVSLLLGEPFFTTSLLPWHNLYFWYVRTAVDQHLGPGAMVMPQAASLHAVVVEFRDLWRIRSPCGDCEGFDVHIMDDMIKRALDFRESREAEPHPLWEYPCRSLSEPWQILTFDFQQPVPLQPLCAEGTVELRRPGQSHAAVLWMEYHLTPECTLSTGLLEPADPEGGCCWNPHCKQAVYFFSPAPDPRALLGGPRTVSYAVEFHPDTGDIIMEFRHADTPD
Chain of Protein arginine N-methyltransferase 8 (Q9NR22 2-394 limits assumed): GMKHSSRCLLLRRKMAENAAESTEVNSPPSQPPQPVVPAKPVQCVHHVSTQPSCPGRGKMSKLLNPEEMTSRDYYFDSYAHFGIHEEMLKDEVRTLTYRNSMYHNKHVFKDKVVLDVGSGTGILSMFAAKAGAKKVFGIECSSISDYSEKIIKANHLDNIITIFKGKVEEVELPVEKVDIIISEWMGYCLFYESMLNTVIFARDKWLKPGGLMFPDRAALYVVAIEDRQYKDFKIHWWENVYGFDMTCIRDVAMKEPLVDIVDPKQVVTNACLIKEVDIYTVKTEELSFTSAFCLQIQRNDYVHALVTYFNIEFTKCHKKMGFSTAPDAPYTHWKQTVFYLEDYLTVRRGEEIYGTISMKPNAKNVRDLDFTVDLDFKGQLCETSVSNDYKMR
Chain of Histone-lysine N-methyltransferase EHMT1 (Homo sapiens) (Q9H9B1 whole entry): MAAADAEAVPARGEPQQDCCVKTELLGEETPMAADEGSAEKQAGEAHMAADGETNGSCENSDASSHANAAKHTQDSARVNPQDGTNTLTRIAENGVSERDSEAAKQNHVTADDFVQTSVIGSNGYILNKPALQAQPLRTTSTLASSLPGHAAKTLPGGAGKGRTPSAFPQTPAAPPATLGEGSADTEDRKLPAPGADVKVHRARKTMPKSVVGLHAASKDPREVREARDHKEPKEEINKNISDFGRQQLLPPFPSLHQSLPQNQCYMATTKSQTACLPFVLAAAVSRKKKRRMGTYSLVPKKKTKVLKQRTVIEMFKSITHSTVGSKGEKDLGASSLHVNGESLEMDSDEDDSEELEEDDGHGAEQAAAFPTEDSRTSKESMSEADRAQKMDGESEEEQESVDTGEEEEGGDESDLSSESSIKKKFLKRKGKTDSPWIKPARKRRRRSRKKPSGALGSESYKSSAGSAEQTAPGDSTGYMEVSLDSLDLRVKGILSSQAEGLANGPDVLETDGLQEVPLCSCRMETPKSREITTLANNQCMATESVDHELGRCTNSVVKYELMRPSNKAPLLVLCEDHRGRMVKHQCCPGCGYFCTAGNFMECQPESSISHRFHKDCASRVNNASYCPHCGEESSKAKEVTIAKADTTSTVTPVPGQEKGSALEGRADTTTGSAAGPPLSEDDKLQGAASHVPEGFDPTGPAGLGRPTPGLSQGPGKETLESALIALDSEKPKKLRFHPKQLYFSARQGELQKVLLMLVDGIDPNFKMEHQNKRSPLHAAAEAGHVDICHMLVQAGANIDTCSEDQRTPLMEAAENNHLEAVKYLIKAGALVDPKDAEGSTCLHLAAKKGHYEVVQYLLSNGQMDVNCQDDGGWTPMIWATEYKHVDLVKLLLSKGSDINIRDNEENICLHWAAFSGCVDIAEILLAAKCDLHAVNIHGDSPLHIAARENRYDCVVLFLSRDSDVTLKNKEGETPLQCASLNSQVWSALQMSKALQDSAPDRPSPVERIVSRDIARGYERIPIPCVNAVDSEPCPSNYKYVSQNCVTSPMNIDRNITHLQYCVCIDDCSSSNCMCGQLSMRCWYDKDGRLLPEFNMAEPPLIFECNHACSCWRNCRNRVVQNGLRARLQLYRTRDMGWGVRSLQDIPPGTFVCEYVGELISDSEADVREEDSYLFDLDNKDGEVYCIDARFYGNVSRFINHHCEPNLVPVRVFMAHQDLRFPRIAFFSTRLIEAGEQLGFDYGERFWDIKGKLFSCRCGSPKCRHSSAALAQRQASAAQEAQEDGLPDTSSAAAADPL
Chain of Histone-lysine N-methyltransferase KMT5C (Homo sapiens) (Q86Y97 whole entry, looked up): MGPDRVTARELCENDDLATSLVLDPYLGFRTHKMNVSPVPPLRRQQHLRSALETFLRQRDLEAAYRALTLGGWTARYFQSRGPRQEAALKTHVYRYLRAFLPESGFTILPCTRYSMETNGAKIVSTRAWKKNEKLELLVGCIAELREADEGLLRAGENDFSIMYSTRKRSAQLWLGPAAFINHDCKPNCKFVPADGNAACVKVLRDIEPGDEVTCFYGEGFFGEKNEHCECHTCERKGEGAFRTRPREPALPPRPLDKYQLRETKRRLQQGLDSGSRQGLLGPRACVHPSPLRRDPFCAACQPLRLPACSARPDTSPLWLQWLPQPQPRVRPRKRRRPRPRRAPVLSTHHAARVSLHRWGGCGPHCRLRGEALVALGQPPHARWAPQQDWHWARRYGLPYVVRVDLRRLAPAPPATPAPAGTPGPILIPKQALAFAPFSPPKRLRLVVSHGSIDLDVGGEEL
Chain of Histone-lysine N-methyltransferase PRDM9 (Homo sapiens) (Q9NQV7 whole entry): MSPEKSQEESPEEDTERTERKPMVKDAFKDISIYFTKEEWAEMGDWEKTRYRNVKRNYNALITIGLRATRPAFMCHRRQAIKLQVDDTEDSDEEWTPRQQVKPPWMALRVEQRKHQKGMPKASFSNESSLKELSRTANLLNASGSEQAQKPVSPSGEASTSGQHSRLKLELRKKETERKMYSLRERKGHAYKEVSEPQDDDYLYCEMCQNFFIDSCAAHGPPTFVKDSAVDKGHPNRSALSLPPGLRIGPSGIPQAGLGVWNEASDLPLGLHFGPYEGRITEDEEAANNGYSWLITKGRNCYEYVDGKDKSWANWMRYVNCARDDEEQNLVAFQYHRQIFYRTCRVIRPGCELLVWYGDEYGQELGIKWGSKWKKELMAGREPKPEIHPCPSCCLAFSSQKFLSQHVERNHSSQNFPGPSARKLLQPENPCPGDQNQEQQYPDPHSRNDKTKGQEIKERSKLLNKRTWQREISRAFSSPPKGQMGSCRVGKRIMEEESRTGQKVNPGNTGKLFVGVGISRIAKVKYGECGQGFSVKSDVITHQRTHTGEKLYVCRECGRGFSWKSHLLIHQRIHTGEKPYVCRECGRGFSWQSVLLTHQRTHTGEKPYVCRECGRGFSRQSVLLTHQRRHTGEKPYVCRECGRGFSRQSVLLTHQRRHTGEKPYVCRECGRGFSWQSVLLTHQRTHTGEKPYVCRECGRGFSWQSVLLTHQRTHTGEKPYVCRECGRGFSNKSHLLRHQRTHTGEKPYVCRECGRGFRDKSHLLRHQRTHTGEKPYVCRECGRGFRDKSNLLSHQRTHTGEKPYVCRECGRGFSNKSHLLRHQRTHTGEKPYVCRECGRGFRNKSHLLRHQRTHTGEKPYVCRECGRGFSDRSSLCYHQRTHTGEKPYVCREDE

C=CC(=O)Nc1cccc(-c2c[nH]cc2CN(C)CCN)c1
inhibition (Homo sapiens [1]): > 50%
Activity (PNT2): Non-Toxic
inhibition [2]: > 50%
inhibition [3]: inactive
inhibition [4]: inactive
Activity (HEK-293T): Non-Toxic
inhibition [5]: inactive
inhibition [6]: inactive
inhibition (Homo sapiens [7]): inactive
IC50 [8]: 100 nM
inhibition [9]: inactive
Ratio [10]: 8.3 ×10⁴ /M/s
inhibition [11]: inactive
inhibition [12]: > 50%
inhibition [13]: inactive
IC50 ([14]; read-out: IC50): 18 nM
IC50 ([14]; read-out: pIC50 (converted)): 15.8 nM
inhibition [15]: inactive
Ki [16]: 16 nM
Kinact [16]: 0.08 min⁻¹
inhibition [17]: inactive
IC50 [18]: 3000 nM
inhibition [19]: > 50%
inhibition [20]: inactive
inhibition [21]: Tde
